According to ChEMBL document CHEMBL5046314, “Repositioning of a Diaminothiazole Series Confirmed to Target the Cyclin-Dependent Kinase CRK12 for Use in the Treatment of African Animal Trypanosomiasis” (J Med Chem, 2022):
Active and inactive are the calls of the source. The calls are words filed in the database; no cut-off is given here.

Legend:
Trypanosoma congolense [1] = assay: Antitrypanosomal activity against bloodstream Trypanosoma congolense IL3000 infected in NMRI mouse assessed as reduction in parasitemia at 10 mg/kg, sc administered once daily for 4 days; assay type: functional; design: scale not given: the % may be the effect or the level left
Trypanosoma vivax [2] = assay: Antitrypanosomal activity against bloodstream Trypanosoma vivax STIB 719/ ILRAD 560 infected in NMRI mouse assessed as reduction in parasitemia at 10 mg/kg, sc administered for 4 days; assay type: functional; design: scale not given: the % may be the effect or the level left
Trypanosoma vivax [3] = assay: Antitrypanosomal activity against bloodstream Trypanosoma vivax STIB 719/ ILRAD 560 infected in NMRI mouse assessed as reduction in parasitemia at 3 mg/kg, sc administered for 4 days; assay type: functional; design: scale not given: the % may be the effect or the level left; details: time 4 day
Trypanosoma vivax [4] = assay: Antitrypanosomal activity against bloodstream Trypanosoma vivax STIB 719/ ILRAD 560 infected in NMRI mouse assessed as reduction in parasitemia at 10 mg/kg, sc administered for 2 days; assay type: functional; design: scale not given: the % may be the effect or the level left; details: time 2 day
Trypanosoma congolense [5] = assay: Antitrypanosomal activity against bloodstream Trypanosoma congolense IL3000 infected in Fulani Zebu cattle assessed as reduction in parasitemia at 10 mg/kg, IM administered as single dose monitered for 100 days; assay type: functional, organism-based; details: time 100.0 day
How it was run: (§1)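 Female Fulani Zebu cattle infected with the named strain received 10 mg/kg of the free base by IM injection. The vehicle was Kolliphor EL, N-methyl pyrrolidone, 2-pyrrolidone and 11% water. Dosing was once or twice 15 h apart. Saline vehicle controls got 0.2 mL/kg twice, 15 h apart. Animals were followed for 100 days after treatment to score cure.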

Trypanosoma vivax [6] = assay: Antitrypanosomal activity against bloodstream Trypanosoma vivax STIB 719/ ILRAD 560 infected in Fulani Zebu cattle assessed as reduction in parasitemia at 10 mg/kg, IM administered as single dose monitered for 100 days; assay type: functional, organism-based; details: time 100.0 day; how it was run: as §1
Trypanosoma vivax [7] = assay: Antitrypanosomal activity against bloodstream Trypanosoma vivax STIB 719/ ILRAD 560 infected in Fulani Zebu cattle assessed as reduction in parasitemia at 10 mg/kg, IM administered twice daily and measured after for 100 days; assay type: functional, organism-based; details: time 100.0 day; how it was run: as §1
Trypanosoma vivax [8] = assay: Antitrypanosomal activity against bloodstream Trypanosoma vivax STIB 719/ ILRAD 560 infected in Fulani Zebu cattle assessed as reduction in parasitemia at 10 mg/kg, IM administered twice daily and measured after 4 days; assay type: functional, organism-based; details: time 4.0 day
Trypanosoma congolense [9] = assay: Antitrypanosomal activity against bloodstream Trypanosoma congolense IL3000 infected in NMRI mouse assessed as reduction in parasitemia at 10 to 100 ng/ml administered via sc implanted ALZET osmotic pumps for 48 hrs; assay type: functional, organism-based; details: dose 10-100 ng/ml
[10] = test system: Trypanosoma brucei brucei; assay: Antitrypanosomal activity against bloodstream Trypanosoma brucei brucei infected in NMRI mouse assessed as parasite growth inhibition at 3 mg/kg, po BID for 4 days; assay type: functional; design: scale not given: the % may be the effect or the level left; details: time 4 day
Trypanosoma vivax [11] = assay: Antitrypanosomal activity against bloodstream Trypanosoma vivax STIB 719/ ILRAD 560 infected in NMRI mouse assessed as reduction in parasitemia at 10 mg/kg, sc BID for 4 days and measured twice a week for 21 days; assay type: functional; design: scale not given: the % may be the effect or the level left; details: time 21 day
Trypanosoma vivax [12] = assay: Antitrypanosomal activity against bloodstream Trypanosoma vivax STIB 719/ ILRAD 560 infected in NMRI mouse assessed as reduction in parasitemia at 30 mg/kg, sc administered as single dose and measured twice a week for 21 days; assay type: functional; design: scale not given: the % may be the effect or the level left; details: time 21 day
Trypanosoma congolense [13] = assay: Antitrypanosomal activity against bloodstream Trypanosoma congolense KONT 2/133 infected in Friesian-Holstein calf assessed as reduction in parasitemia at 5 mg/kg, sc BID and measured after 3 days; assay type: functional, organism-based; details: time 3.0 day
Trypanosoma vivax [14] = assay: Antitrypanosomal activity against bloodstream Trypanosoma vivax STIB 719/ ILRAD 560 infected in NMRI mouse assessed as reduction in parasitemia at 3 mg/kg, sc QD for 4 days and measured twice a week for 21 days; design: scale not given: the % may be the effect or the level left; details: time 21 day
Trypanosoma congolense [15] = assay: Antitrypanosomal activity against bloodstream Trypanosoma congolense IL3000 infected in NMRI mouse assessed as reduction in parasitemia at 3 mg/kg, sc administered for 4 days; assay type: functional; design: scale not given: the % may be the effect or the level left; details: time 4 day

Work on `CNCc1cc(F)c(C(=O)c2sc(N[C@H]3CC[C@H](NS(=O)(=O)CC(C)C)CC3)nc2N)c(F)c1.Cl` yielded an Activity (Trypanosoma congolense [1]; time 4 day) of 100% and an Activity (Trypanosoma vivax [2]; time 4 day) of 100%.

In the case of `CC(C)CS(=O)(=O)N[C@H]1CC[C@H](Nc2nc(N)c(C(=O)c3c(F)cc(CN4CCN(C)CC4)cc3F)s2)CC1`, the Activity (Trypanosoma vivax [2]; time 4.0 day) was “inactive”.

Work on `CC(C)CS(=O)(=O)N[C@H]1CC[C@H](Nc2nc(N)c(C(=O)c3c(F)cc(CN(C)C)cc3F)s2)CC1` yielded an Activity (Trypanosoma congolense [1]; time 4 day) of 100%, an Activity (Trypanosoma vivax [3]) of 100% and an Activity (Trypanosoma vivax [2]; time 4 day) of 100%. For the same compound, the Activity (Trypanosoma vivax [4]) was 100%, the Activity (Trypanosoma congolense [5]) was “inactive” and the Activity (Trypanosoma vivax [6]) was “inactive”. For the same compound, the Activity (Trypanosoma vivax [7]) was “inactive”, the Activity (Trypanosoma vivax [8]) was “inactive” and the Activity (Trypanosoma congolense [9]) was “Active”.

With `CC(C)CS(=O)(=O)N[C@H]1CC[C@H](Nc2nc(N)c(C(=O)c3c(F)cc(CN4CCCC4)cc3F)s2)CC1.Cl` the Activity (Trypanosoma vivax [2]; time 4 day) was 100%.

In the case of `CC(C)CS(=O)(=O)N[C@H]1CC[C@H](Nc2nc(N)c(C(=O)c3c(F)cc(CN4CCOCC4)cc3F)s2)CC1`, the Activity (Trypanosoma congolense [1]; time 4.0 day) was “inactive” and the Activity (Trypanosoma vivax [2]; time 4.0 day) was “inactive”.

Compound `CC(C)CS(=O)(=O)N[C@H]1CC[C@H](Nc2nc(N)c(C(=O)c3c(F)cccc3F)s2)CC1` has an Activity [10] of 100%, an Activity (Trypanosoma vivax [11]) of 100% and an Activity (Trypanosoma vivax [12]) of 100%. For the same compound, the Activity (Trypanosoma congolense [13]) was “Active” and the Activity (Trypanosoma vivax [14]) was 100%.

`CC(C)CS(=O)(=O)N[C@H]1CC[C@H](Nc2nc(N)c(C(=O)c3c(Cl)cccc3Cl)s2)CC1` gave an Activity (Trypanosoma vivax [3]) of 100% and an Activity (Trypanosoma congolense [15]) of 100%.
